Experimental data reported in BindingDB's records for doi:10.1021/jm980077m (New York University Medical Center, 1998).
Values joined by “and” are separate entries in the source; they are usually repeats but may differ in a detail not shown here. Identical values can stand only once.

Molecular target: T1, Alpha-1D adrenergic receptor (Homo sapiens, UniProt P25100)
T1 sequence (P25100 whole entry): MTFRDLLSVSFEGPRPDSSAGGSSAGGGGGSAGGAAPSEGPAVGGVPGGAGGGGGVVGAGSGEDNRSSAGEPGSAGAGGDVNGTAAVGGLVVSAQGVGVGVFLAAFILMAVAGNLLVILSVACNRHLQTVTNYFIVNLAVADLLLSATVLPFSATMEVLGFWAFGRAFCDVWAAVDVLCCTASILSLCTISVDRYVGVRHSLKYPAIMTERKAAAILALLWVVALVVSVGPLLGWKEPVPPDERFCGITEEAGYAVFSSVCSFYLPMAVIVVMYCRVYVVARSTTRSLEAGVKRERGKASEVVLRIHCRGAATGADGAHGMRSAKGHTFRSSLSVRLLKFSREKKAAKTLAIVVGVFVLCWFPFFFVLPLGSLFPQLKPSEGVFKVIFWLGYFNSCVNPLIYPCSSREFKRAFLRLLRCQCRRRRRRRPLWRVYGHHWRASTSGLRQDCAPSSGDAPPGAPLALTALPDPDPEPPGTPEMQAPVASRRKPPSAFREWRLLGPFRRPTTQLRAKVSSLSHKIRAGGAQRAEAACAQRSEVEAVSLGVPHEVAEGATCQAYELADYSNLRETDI
Assay: Binding affinity determined by displacement of [3H]prazosin from alpha-1D adrenergic receptor
Outline: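 Radioligand displacement binding with [3H]prazosin at the alpha-1d adrenoceptor. Incubation ran 30 min, with 4 h used for one earlier reference compound. Results were expressed as pKi.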

## CC1=NC(C)=C(C(=O)NCCCN2CCC(c3ccccc3)(c3ccccc3)CC2)C(c2ccc([N+](=O)[O-])cc2)C1C(N)=O (stereo unspecified) [2,6-Dimethyl-4-(4-nitro-phenyl)-1,4-dihydro-pyridine-3,5-dicarboxylic acid 3-amide 5-{[3-(4,4-diphenyl-piperidin-1-yl)-propyl]-amide}]
  Ki: 224 nM and 223 nM
